Measured values as given in ChEMBL document CHEMBL1126137, “Structure-function studies in a series of carboxyl-terminal octapeptide analogues of anaphylatoxin C5a” (J Med Chem, 1992).
Where a SMILES comes first, the peptide text is derived from it. [ ]: non-standard residue; d: D form. Cha = N[C@@H](CC1CCCCC1)C(=O)O; Nle = CCCC[C@H](N)C(=O)O

What was measured:
[1] = Compound was evaluated for its ability to stimulate polymorphonuclear leukocyte (PMNL) chemokinetic migration; assay type: functional, Homo sapiens
Outline: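 Human blood PMNL from density-gradient centrifugation, with hypotonic red-cell lysis and three washes. Cells at 2×10^8/mL in 0.3% agarose, set as 1-μL droplets, chilled 10 min on ice, then overlaid with buffer ± stimulus. Buffer: Earle's salts, 20 mM HEPES pH 7.0, 0.25% gelatin. Run 2 h at 37 °C. Migration from droplet edge, minus buffer control, as % of peak rC5a response. Dose-response dosing.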

[2] = target: T1, C5a anaphylatoxin chemotactic receptor 1 (Homo sapiens, UniProt P21730); experiment: Ability to inhibit the binding of […] to polymorphonuclear leukocyte (PMNL) membrane receptor
T1 sequence (P21730 whole entry): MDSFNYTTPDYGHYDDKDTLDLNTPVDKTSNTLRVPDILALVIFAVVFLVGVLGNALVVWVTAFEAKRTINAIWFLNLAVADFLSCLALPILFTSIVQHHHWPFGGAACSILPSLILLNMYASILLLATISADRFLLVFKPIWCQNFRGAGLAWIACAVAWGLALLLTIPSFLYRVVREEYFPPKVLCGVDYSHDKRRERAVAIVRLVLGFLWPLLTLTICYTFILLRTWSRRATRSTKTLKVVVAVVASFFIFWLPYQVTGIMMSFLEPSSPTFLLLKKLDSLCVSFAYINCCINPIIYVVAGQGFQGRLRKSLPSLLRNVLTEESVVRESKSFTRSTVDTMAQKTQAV
Outline: (§1)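 Competition for radioiodinated C5a binding to human PMNL membranes, isolated by nitrogen cavitation and Percoll gradient. Tracer made by glucose oxidase-lactoperoxidase iodination and affinity-purified. Buffered balanced salts (pH 7.0), 0.25% gelatin, protease inhibitors, 50–250 pM 125I-C5a, 5–20 μg/mL membranes. 60 min, ambient temperature, filtration. IC50 from linear regression; Ki by Cheng–Prusoff. Single-point lines give percent inhibition at 1 mM peptide.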

[3] = target: T2, C5a anaphylatoxin chemotactic receptor 1 (Homo sapiens) (UniProt P21730); experiment: Compound was evaluated for its ability to inhibit the binding of […] to polymorphonuclear leukocyte (PMNL) membrane receptor at 1 mM concentration.; outline: as §1
T2 sequence (whole entry): T1 sequence (P21730 whole entry)

| Compound | Efficacy [1] | Ki [2] | inhibition [3] |
| --- | --- | --- | --- |
| CC(=O)N[C@@H](Cc1c[nH]cn1)C(=O)N[C@@H](CCCCN)C(=O)N[C@@H](CC(=O)O)C(=O)N[C@@H](Cc1ccccc1)C(=O)N[C@@H](Cc1ccccc1)C(=O)N[C@@H](Cc1ccccc1)C(=O)N[C@H](C)C(=O)N[C@@H](CCCN=C(N)N)C(=O)O | 109% | 750 µM | – |
| CC[C@H](C)[C@H](NC(=O)[C@H](CC1CCCCC1)NC(=O)[C@H](CC1CCCCC1)NC(=O)[C@H](CC(=O)O)NC(=O)[C@H](CCCCN)NC(=O)[C@H](Cc1c[nH]cn1)NC(C)=O)C(=O)N[C@H](C)C(=O)N[C@@H](CCCN=C(N)N)C(=O)O | 56% | 2 µM | – |
| CC(=O)N[C@@H](Cc1c[nH]cn1)C(=O)N[C@@H](CCCCN)C(=O)N[C@@H](CC(=O)O)C(=O)N[C@@H](CC1CCCCC1)C(=O)N[C@@H](CC1CCCCC1)C(=O)N[C@@H](CC1CCCCC1)C(=O)NCC(=O)N[C@@H](CCCN=C(N)N)C(=O)O (Ac-HKD[Cha][Cha][Cha]GR-OH) | 75% | 25 µM | – |
| CC(=O)N[C@@H](Cc1c[nH]cn1)C(=O)N[C@@H](CCCCN)C(=O)N[C@@H](CC(=O)O)C(=O)N[C@@H](CC1CCCCC1)C(=O)N[C@H](CC1CCCCC1)C(=O)N[C@@H](CC(C)C)C(=O)N[C@H](C)C(=O)N[C@@H](CCCN=C(N)N)C(=O)O | – | – | 26% |
| CC(=O)N[C@@H](Cc1c[nH]cn1)C(=O)N[C@@H](CCCCN)C(=O)N[C@@H](CC(=O)O)C(=O)N[C@@H](Cc1ccc(O)cc1)C(=O)N[C@@H](Cc1ccc(O)cc1)C(=O)N[C@@H](Cc1ccc(O)cc1)C(=O)N[C@H](C)C(=O)N[C@@H](CCCN=C(N)N)C(=O)O | – | – | < 20% |
| CCC[C@H](NC(=O)[C@H](CC1CCCCC1)NC(=O)[C@H](CC1CCCCC1)NC(=O)[C@H](CC(=O)O)NC(=O)[C@H](CCCCN)NC(=O)[C@H](Cc1c[nH]cn1)NC(C)=O)C(=O)N[C@H](C)C(=O)N[C@@H](CCCN=C(N)N)C(=O)O | 55% | 5.3 µM | – |
| CC(=O)N[C@@H](Cc1c[nH]cn1)C(=O)NC(CCCCN)C(=O)N[C@@H](CC(=O)O)C(=O)NC(CC1CCCCC1)C(=O)N[C@H](CC1CCCCC1)C(=O)N[C@@H](CC(C)C)C(=O)N[C@H](C)C(=O)N[C@@H](CCCN=C(N)N)C(=O)O (single isomer, unassigned) | 71% | 600 µM | – |
| CC(=O)N[C@@H](Cc1c[nH]cn1)C(=O)N[C@@H](CCCCN)C(=O)N[C@@H](CC(=O)O)C(=O)N[C@@H](CC1CCCCC1)C(=O)N[C@@H](CC1CCCCC1)C(=O)N[C@@H](CC1CCCCC1)C(=O)N[C@H](C)C(=O)N[C@@H](CCCN=C(N)N)C(=O)O | 67% | 10 µM | – |
| CSCC[C@H](NC(=O)[C@H](CC(=O)O)NC(=O)[C@H](CCCCN)NC(=O)[C@H](Cc1c[nH]cn1)NC(C)=O)C(=O)N[C@@H](CCC(N)=O)C(=O)N[C@@H](CC1CCCCC1)C(=O)NCC(=O)N[C@@H](CCCN=C(N)N)C(=O)O (Ac-HKDMQ[Cha]GR-OH) | – | – | 30% |
| CC(=O)N[C@@H](Cc1c[nH]cn1)C(=O)N[C@@H](CCCCN)C(=O)N[C@@H](CC(=O)O)C(=O)N[C@@H](CC1CCCCC1)C(=O)N[C@@H](CC1CCCCC1)C(=O)N[C@@H](CC(C)C)C(=O)N[C@H](C)C(=O)N[C@@H](CCCN=C(N)N)C(=O)O | 57% | 2.9 µM | – |
| Ac-HKDMQLGR-OH | 107% | – | – |
| CC(=O)N[C@@H](Cc1c[nH]cn1)C(=O)N[C@@H](CCCCN)C(=O)N[C@@H](CC(=O)O)C(=O)N[C@@H](CC1CCCCC1)C(=O)N[C@@H](CC1CCCCC1)C(=O)N[C@H](C(=O)N[C@H](C)C(=O)N[C@@H](CCCN=C(N)N)C(=O)O)C(C)C | 60% | 1.6 µM | – |
| CCCC[C@H](NC(=O)[C@H](CCCC)NC(=O)[C@H](CCCC)NC(=O)[C@H](CC(=O)O)NC(=O)[C@H](CCCCN)NC(=O)[C@H](Cc1c[nH]cn1)NC(C)=O)C(=O)NCC(=O)N[C@@H](CCCN=C(N)N)C(=O)O (Ac-HKD[Nle][Nle][Nle]GR-OH) | – | 210 µM | – |
